High-throughput results from PubChem.
Cardio protect – protects H9c2 cardiomyocytes from peroxide injury; H2O2 injury protection, ATPLite, 2 h; protection from H2O2 cell death, % at 20 µM; actives 0.63% (n = 360,000); AID 588492;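 active = compounds giving at least 50% protection of heart cells from peroxide-induced death in the single-dose screen, raw or plate-pattern-corrected value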;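 note: 0% = DMSO wells with peroxide and 100% = DMSO wells without peroxide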
ARFGAP1 inhibitor – inhibits rat ARF GTPase activating protein 1 | Arfgap1-stimulated ARF1 GTP hydrolysis, GDP FP detection | inhibition, % at 16.5 µM | actives 0.26% (n = 360,000) | AID 651572;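 active = inhibition above a per-plate limit, mean inhibition of low control wells plus 3 SD, cut at about 25% in these data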;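 note: 0% = DMSO wells with enzyme and 100% = wells lacking Arfgap1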
Target sequence (Q62848 1-136 limits assumed): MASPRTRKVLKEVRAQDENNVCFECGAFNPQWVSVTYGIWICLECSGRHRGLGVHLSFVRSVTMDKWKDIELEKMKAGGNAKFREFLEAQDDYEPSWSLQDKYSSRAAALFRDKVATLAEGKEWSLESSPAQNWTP
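Material: rat Arfgap1 GAP domain (His6, aa 1-136), purified enzyme. Also added: human ARF1(Δ1-17)-GTP substrate. Compound dosing: 16.5 µM single point, 1.26% DMSO. Timing: enzyme reaction 120 min at 25 °C after 20 min preincubation. Signal: GDP detection by fluorescence polarization. Read-out basis: percent inhibition of GAP-stimulated GDP formation, scaled between DMSO and no-Arfgap1 medians.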
ASAP1 inh – inhibitors of human ASAP1 ArfGAP activity. Q9ULH1. ASAP1-stimulated ARF1 GTP hydrolysis, GDP FP detection. inhibition, % at 16.5 µM. actives 0.19% (n = 360,000). AID 624377; in the data active = inhibition above about 25%;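 note: 0% = vehicle with enzyme and substrate and 100% = no enzyme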
Target sequence (Q9ULH1 325-724 limits assumed): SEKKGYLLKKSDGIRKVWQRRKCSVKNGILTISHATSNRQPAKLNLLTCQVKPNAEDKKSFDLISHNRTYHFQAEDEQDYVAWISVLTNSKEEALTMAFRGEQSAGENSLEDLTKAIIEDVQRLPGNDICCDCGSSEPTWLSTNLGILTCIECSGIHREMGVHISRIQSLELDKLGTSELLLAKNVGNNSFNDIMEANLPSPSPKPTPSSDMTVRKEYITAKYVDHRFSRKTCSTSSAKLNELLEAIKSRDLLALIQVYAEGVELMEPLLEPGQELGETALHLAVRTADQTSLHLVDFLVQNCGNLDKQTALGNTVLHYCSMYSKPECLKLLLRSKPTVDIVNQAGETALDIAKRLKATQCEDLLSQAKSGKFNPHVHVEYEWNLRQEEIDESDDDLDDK
Neddyl block – inhibitors of human cullin neddylation; P61081+Q13564; inhibition, % at 25 µM; TR-FRET cullin neddylation, biochemical; actives 0.58% (n = 360,000); AID 651699; in the data active = inhibition above about 36%
Neddyl conf – cullin neddylation inhibition, confirmation; shares compounds with Neddyl block; TR-FRET cullin neddylation biochemical assay; calls only at 25 µM; actives 13% (n = 1,800); AID 652217; in the data active = inhibition above about 40%;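 note: neddylation substrate is the cullin 1 ring ligase complex with SKP2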
Numbers without * were called inactive; i = inactive; nt = not tested or not shown; + = active, no number. This is a sample that favours compounds with a hit; in the whole collection about 1.6% have one here.

SMILES	Cardio protect	ARFGAP1 inhibitor	ASAP1 inh	Neddyl block	Neddyl conf
COc1ccccc1/C=N/NC(=O)c1cc2c(ccc3ccccc32)o1	27	-8	14	60*	i
O=C1CN(C(=O)CN2CCN(S(=O)(=O)c3ccccc3F)CC2)c2ccccc2N1	0	2	6	-5	nt
CCN(CC)S(=O)(=O)c1cccc(-c2cn3cc(C)ccc3n2)c1	-18	7	-18	39*	i
CCC(=O)Nc1ccc2c(c1)OC[C@@H](C)NC[C@@H](C)[C@@H](OC)CN(C)C2=O	nt	-5	-1	-1	nt
NC1=Nc2cccc3cccc1c23	-5	-8	-7	49*	i
COc1ccc(NC(=O)C2CCCN(c3cnccn3)C2)cc1 (stereo not drawn)	-3	-2	10	10	nt
CCOC(=O)C(C(=O)OCC)C(c1ccccc1)N1CCN(c2ccccc2)CC1 (stereo not drawn)	-12	-2	0	-4	nt
O=C(COC(=O)Cn1[nH]c(=O)c2ccccc2c1=O)NNC(=O)c1ccc(Br)cc1	83*	-4	3	-20	nt
Nc1[nH]c(C(=O)c2ccccc2)c(-c2ccc(Cl)cc2)c1C(=O)c1c[nH]c2ccc(F)cc12	nt	6	10	nt	nt
O=C(C[C@@H]1CC[C@@H](NC(=O)Nc2cccc(F)c2)[C@@H](CO)O1)NCC1CCCCC1	nt	9	-6	3	nt
COc1cccc(NC(=S)N/N=C2\CC(C)(C)Oc3ccc(O)cc32)c1	8	-7	1	43*	i
CCOC(=O)C1=C(C(=O)OCC)C2N(Cc3ccc(Br)cc3)c3ccccc3[C@@]23C[C@@H](C(=O)OC)N(S(=O)(=O)c2ccc(C(F)(F)F)cc2)C3=N1 (stereo partly drawn)	nt	1	6	nt	nt
CN1CCN(c2ccccc2NC(=O)c2ccc([N+](=O)[O-])o2)CC1	-7	nt	nt	-21	nt
CN(C)c1cccc(C(=O)NCc2ccc3c(c2)OCO3)c1	3	-2	5	44*	+
COc1ccc(C(=O)Nc2sc3c(c2C(=O)O)CC(C)(C)OC3)cc1	9	-3	-11	43*	+
O=C(N[C@H](C(=O)N1CCC[C@H]1C(=O)NC1CCCC1)C1CCCCC1)c1ccccn1	nt	0	-1	nt	nt
CSc1n[nH]c(-c2cccs2)n1	nt	7	-1	nt	nt
CC(=O)N1CCN(c2ccc(NC(=O)c3ccc(OCc4ccccc4)cc3)cc2)CC1	-4	-9	0	44*	i
Cn1c(=O)c2c(nc(N/N=C/c3ccc(OC(=O)c4ccco4)cc3)n2Cc2ccccc2Cl)n(C)c1=O	4	nt	nt	44*	i
Cc1cc(N/C(=N/S(=O)(=O)c2cc(F)ccc2F)c2ccccc2)n(-c2ccccc2)n1	3	-8	7	nt	nt
CCOc1ccc(N/C=C/C(=O)c2ccc(OC)c(OC)c2)cc1	-5	-7	-2	41*	i
COc1ccc(/C=C(\C#N)C(=O)c2c(C)[nH]c3ccccc23)cc1OC	54*	16	11	6	nt
Cc1ccc(-n2c3nc(=O)n(C)c(=O)c-3cc3ccccc32)cc1	15	11	3	61*	i
Cc1cc(C(=O)NCc2ccccc2)c(=O)[nH]c1C	4	-5	-16	53*	+
COc1ccc(C2CC(c3cccs3)=NN2C(=O)CSC2=NCCS2)cc1 (stereo not drawn)	4	7	-1	43*	i
SMILES	Cardio protect	ARFGAP1 inhibitor	ASAP1 inh	Neddyl block	Neddyl conf
COc1cc(-c2nnc(COC(=O)c3cc(C)nc4ccc(C)cc34)o2)cc(OC)c1OC	71*	3	6	1	nt
CCCCCCCCN1C(=O)[C@@H](CC(=O)NCCCCc2ccccc2)C[C@@]2(C(=O)OC)C1=C[C@H](C1CCCC1)O[C@@H]2C	nt	-14	-16	nt	nt
NNC(=O)c1oc2nc(-c3ccccc3)cc(-c3ccccc3)c2c1N	0	1	-2	41*	i
Nc1nc2n(n1)C(c1cccc(Br)c1)CC(c1ccc(F)cc1)N2 (stereo not drawn)	-7	-5	-3	39*	i
COc1ccc(/C=N/NC(=O)c2ccccc2Cl)cc1CSc1nc2ccccc2s1	-1	5	8	13	nt
Cc1[nH][nH]c(=O)c1C(c1c(C)[nH][nH]c1=O)c1cn(Cc2cccc3ccccc23)c2ccccc12	-31	15	16	-2	nt
COc1ccc(OC)c(CN(CC(C)C)S(=O)(=O)c2ccccc2Br)c1	nt	-1	3	nt	nt
CCc1nc2c(OCc3ccc(F)c(F)c3)cccn2c1N(C)C(=O)c1ccc(C)cc1	5	-11	-7	0	nt
CN(C)CCNc1nc(-c2ccco2)c2c(c1C#N)CC(C)(C)OC2	8	15	1	51*	+
Cc1cc(N2CCN(C)CC2)nc2ccc(NC(=O)CCC(=O)NCCC3=CCCCC3)cc12	-13	6	17	45*	i
C=CCNc1ncnc2c1ncn2[C@H]1CN(CCN2CCOCC2)C[C@@H](CO)O1	1	-2	-5	1	nt
Cc1ccc(S(=O)(=O)NCc2ccc3c(c2)OCO3)cc1	nt	-1	-15	nt	nt
Cc1cc(C)nc(NC(=O)c2cc(-c3ccc4c(c3)OCO4)nc3ccccc23)c1	4	2	4	53*	nt
CCCCCCCCN1C(=O)[C@@H](CC(=O)N2CCN(C(=O)C3CC3)CC2)C[C@@]2(C(=O)OC)C1=C[C@H](C1CCCC1)O[C@@H]2C	nt	-8	-18	nt	nt
O=C(COC(=O)c1ccccc1O)NCCc1c[nH]c2ccccc12	-2	4	-10	14	nt
Cc1cccc(COC[C@H](CC(C)C)N2CCN(C(=O)c3ccc(C(F)(F)F)cc3)CCC2=O)c1	nt	-7	-11	-5	nt
COC(CNC(=O)c1ccc2nc(-c3ccccc3)c(-c3ccccc3)nc2c1)OC	18	-4	-1	49*	+
COC(=O)[C@]12C[C@H](CC(=O)NCc3cccs3)C(=O)N(Cc3ccccc3)C1=C[C@H](C(C)(C)C)O[C@@H]2C	nt	-4	9	nt	nt
CC(C)[N+]1=C2C=CC=CC=C2SC12C([N+](=O)[O-])=CC(=[N+]([O-])[O-])C=C2[N+](=O)[O-] (stereo not drawn)	5	0	-6	44*	i
COc1ccc(C(=O)Nc2ccncc2)cc1S(=O)(=O)N1CCOCC1	-4	-13	-4	-16	nt
COc1ccc(/C=C/c2nnc(NC(C)=O)s2)cc1	-10	1	-13	43*	i
COc1ccc(NS(=O)(=O)c2cccc(C(=O)N/N=C/c3ccc(O)cc3)c2)cc1	-5	13	0	43*	i
CSc1ccc(/C=N/NC(=O)c2ccc(-n3cnnn3)cc2)cc1	5	0	11	49*	i
CN(C)C(=O)CCC(=O)N1CCCC(C(=O)c2ccc3c4c(cccc24)CC3)C1 (stereo not drawn)	-5	2	1	41*	i
O=c1n2c(c(O)n1C1CCCCC1)C(c1ccccc1)=Nc1ccccc1C2	3	8	-6	2	nt
COc1cccc(CC(NC(C)=O)C(=O)NC2CCN(c3nc(C)cc(C)c3C#N)CC2)c1 (stereo not drawn)	-3	-3	-3	30	nt
